Experimental data taken from ChEMBL document CHEMBL3867427, “Cytotoxic Guanidine Alkaloids from a French Polynesian Monanchora n. sp. Sponge” (J Nat Prod, 2016).

What was measured:
[1] = Cytotoxicity against human KB cells assessed as inhibition of cell proliferation at 10 uM after 72 hrs by cell titer 96 aqueous one solution based assay; type: functional
Outline: (§1)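 KB cells in D-MEM with 10% FCS and antibiotics/fungizone under 5% CO2. 600 cells/well treated 24 h after seeding, 1% DMSO final, against DMSO controls. After 72 h, CellTiter 96 AQueous One for 3 h at 37 °C, absorbance 490 nm. Inhibition = [1 − (OD490 treated/OD490 control)] × 100, triplicate; mean ± SE.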

[2] = Cytotoxicity against human KB cells assessed as inhibition of cell proliferation at 1 uM after 72 hrs by cell titer 96 aqueous one solution based assay; type: functional; outline: as §1
[3] = Antiproliferative activity against human KB cells after 72 hrs by cell titer 96 aqueous one solution based assay; type: functional
Outline: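 KB cells (NCI origin) in D-MEM with 10% fetal calf serum, penicillin, streptomycin and fungizone under 5% CO2. 600 cells/well, dosed 24 h after plating from DMSO stocks (1% DMSO final; DMSO-only controls). 72 h exposure, then CellTiter 96 AQueous One for 3 h at 37 °C, A490. IC50 (50% inhibition) from 5 nM–100 μM in separate duplicate experiments.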

[4] = Antiproliferative activity against human HCT116 cells after 72 hrs by cell titer 96 aqueous one solution based assay; type: functional; settings: HCT-116, 72 h
[5] = Antiproliferative activity against human HL60 cells after 72 hrs by cell titer 96 aqueous one solution based assay; type: functional; settings: HL-60, 72 h
[6] = Antiproliferative activity against human MRC5 cells after 72 hrs by cell titer 96 aqueous one solution based assay; settings: MRC5, 72 h
[7] = Antiproliferative activity against human HCT116 cells at 1 to 10 uM after 72 hrs by cell titer 96 aqueous one solution based assay relative to control; type: functional, HCT-116
[8] = Antiproliferative activity against human HL60 cells at 1 to 10 uM after 72 hrs by cell titer 96 aqueous one solution based assay relative to control; type: functional, HL-60
[9] = Antiproliferative activity against human MRC5 cells at 1 to 10 uM after 72 hrs by cell titer 96 aqueous one solution based assay relative to control; settings: mrc5, 72 h
[10] = Antiproliferative activity against mouse B16F10 cells after 72 hrs by neutral red staining based assay; type: functional, cell-based; settings: B16-F10, 72 h
Outline: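 Murine B16F10 (ATCC) in DMEM with pyruvate, 10% FBS, 2% glutamine, 1% pen-strep, 37 °C, 5% CO2. 20 000 cells/well dosed 24 h later (1% DMSO final). After 72 h, PBS rinse, neutral red 40 μg/mL for 3 h at 37 °C, destain with acetic acid/EtOH/H2O 1:50:49 for 30 min at RT, A540. IC50 over 10 ng/mL–10 μg/mL, separate duplicates.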

[11] = Antiproliferative activity against mouse B16F10 cells at 1 to 10 uM after 72 hrs by neutral red staining based assay relative to control; type: functional, B16-F10
Outline: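 B16F10 cells in supplemented DMEM at 37 °C, 5% CO2, 20 000/well, treated 24 h after plating with 1% DMSO final. After 72 h exposure, neutral red uptake (40 μg/mL, 3 h, 37 °C), acid-ethanol destain, absorbance 540 nm. Inhibition = [1 − (OD540 treated/OD540 control)] × 100 from triplicate experiments.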

[12] = Antiproliferative activity against human MDA435 cells after 72 hrs by cell titer 96 aqueous one solution based assay; type: functional; settings: MDA-MB-435, 72 h
[13] = Antiproliferative activity against human MDA435 cells at 1 to 10 uM after 72 hrs by cell titer 96 aqueous one solution based assay relative to control; type: functional, MDA-MB-435

SMILES	inhibition at 10 µM [1] [%]	inhibition at 1 µM [2] [%]	IC50 [3] [nM]	IC50 [4] [nM]	IC50 [5] [nM]	IC50 [6] [nM]	Activity [7] [%]	Activity [8] [%]	Activity [9] [%]	IC50 [10] [nM]	Activity [11] [%]	IC50 [12] [nM]	Activity [13] [%]
CC[C@H]1C=CCC[C@@]2(C[C@@H]3CC[C@@H]4C[C@]5(CCC[C@@H](C)O5)NC(=[N+]43)N2)O1	84	0											
CC[C@H]1C=CCC[C@@]2(C[C@@H]3CC[C@@H]4[C@H](C(=O)OCCCCCCCCCCCCCCCC(=O)O)[C@]5(CCC[C@@H](C)O5)NC(=[N+]34)N2)O1	97	85	500 to 600										
CCCCCCC[C@@H]1N=C(N)N2CCCC2=C1C(=O)OCCCCNC(=N)N	100	80	100 to 200										
CCCCCCCC[C@@H]1N=C(N)N2CCCC2=C1C(=O)OCCCCNC(=N)N	100	86	300	3400 to 4200	8000 to 9100	3600 to 4100	100	100	100				
CC[C@H]1C=CCC[C@@]2(C[C@@H]3CC[C@@H]4[C@H](C(=O)OCCCCCCCCCCCCCCCCCC(=O)N(CCCN)CCCC(N)=O)[C@]5(CCC[C@@H](C)O5)NC(=[N+]34)N2)O1	100	100	50 to 70							800 to 850	100		
CCCCCCCCC[C@@H]1N=C(N)N2CCCC2=C1C(=O)OCCCCNC(=N)N	100	97	30										
CCCCCCC[C@@H]1N=C(N)N2CCCC2=C1C(=O)O	96	61	6700 to 7700	9900	3800 to 7100		100	100				9300 to 11000	100
CC[C@H]1C=CCC[C@@]2(C[C@@H]3CC[C@@H]4[C@H](C(=O)OCCCCCCCCCCCCCCCC(=O)O)[C@]5(CCCCO5)NC(=[N+]34)N2)O1	95	80	500 to 600										
CCCCCCCCCc1nc(N)[n+]2c(c1C(=O)OCCCCNC(=N)N)CCC2	98	89	100	3400 to 3500	3600 to 5400	3400 to 3900	100	100	100				
CCCCCCCCCc1cc2[n+](c(N)n1)CCC2	99	82	200 to 400	740 to 840	1300	550 to 600	100	100	100			320 to 860	100
CCCCCCCCC[C@@H]1N=C(N)N2CCCC2=C1C(=O)O	72	0											
CC[C@H]1C=CCC[C@@]2(C[C@@H]3CC[C@@H]4[C@H](C(=O)OCCCCCCCCCCCCCCCCC(=O)N(CCCN)CC(O)CCN)[C@]5(CCC[C@@H](C)O5)NC(=[N+]34)N2)O1 (stereo not given in full)	100	96	5 to 20	20 to 50	10 to 30		100	100		200	100	40 to 70	100
CC[C@H]1C=CCC[C@@]2(C[C@@H]3CC[C@@H]4[C@H](C(=O)OCCCCCCCCCCCCCCCC(=O)N(CCCN)CC(O)CCN)[C@]5(CCC[C@@H](C)O5)NC(=[N+]34)N2)O1 (stereo not given in full)	99	100	5	7	4 to 6		100	100		200	100	9 to 15	100
CC[C@H]1C=CCC[C@@]2(C[C@@H]3CC[C@@H]4[C@H](C(=O)OCCCCCCCCCCCCCCC(=O)N(CCCN)CC(O)CCN)[C@]5(CCC[C@@H](C)O5)NC(=[N+]34)N2)O1 (stereo not given in full)	100	89	300	3100 to 3400	5000 to 5400	3200 to 3400	100	100	100				
